# Experiments:
# hERG (KCNH2) = hERG (KCNH2) (Homo sapiens, UniProt Q12809); test: Inhibition of human ERG at 10 uM by patch clamp assay
# Outline: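 hERG block measured by patch clamp at 10 µM; values averaged from at least two independent experiments.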
# [1] = Ratio of drug level in brain to plasma in rat; type: ADME; conditions: read-out: BPR
# [2] = Oral bioavailability in rat; type: ADME, organism-based; conditions: in vivo
# [3] = Clearance in rat; type: ADME, organism-based; conditions: in vivo
# [4] = molecular target: T1, Sodium- and chloride-dependent glycine transporter 2 (Homo sapiens, UniProt Q9Y345); test: Inhibition of human GlyT2 expressed in CHO cells assessed as inhibition of [3H]glycine uptake by liquid scintillation counting; type: cell-based
# T1 sequence (Q9Y345 whole entry): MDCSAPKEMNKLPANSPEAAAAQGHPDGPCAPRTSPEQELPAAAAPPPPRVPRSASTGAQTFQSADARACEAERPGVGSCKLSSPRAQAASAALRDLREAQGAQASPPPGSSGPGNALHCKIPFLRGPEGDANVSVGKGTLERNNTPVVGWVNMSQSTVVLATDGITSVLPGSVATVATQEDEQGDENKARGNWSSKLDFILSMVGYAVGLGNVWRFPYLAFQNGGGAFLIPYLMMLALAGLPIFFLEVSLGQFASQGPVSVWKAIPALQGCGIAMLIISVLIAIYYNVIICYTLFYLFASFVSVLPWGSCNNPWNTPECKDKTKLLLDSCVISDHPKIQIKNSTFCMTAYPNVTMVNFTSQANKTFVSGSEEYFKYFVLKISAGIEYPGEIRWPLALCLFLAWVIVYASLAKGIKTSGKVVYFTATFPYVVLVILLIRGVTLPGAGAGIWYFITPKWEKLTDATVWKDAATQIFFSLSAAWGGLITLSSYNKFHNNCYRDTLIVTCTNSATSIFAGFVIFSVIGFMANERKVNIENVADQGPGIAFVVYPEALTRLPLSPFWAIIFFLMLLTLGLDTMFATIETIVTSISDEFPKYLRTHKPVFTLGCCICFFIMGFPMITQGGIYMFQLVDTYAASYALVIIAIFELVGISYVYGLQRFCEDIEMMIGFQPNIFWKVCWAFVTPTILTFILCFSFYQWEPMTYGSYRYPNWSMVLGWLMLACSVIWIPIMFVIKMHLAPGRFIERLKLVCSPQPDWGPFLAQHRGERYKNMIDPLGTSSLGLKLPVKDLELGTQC
# Outline: (§1)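 [3H]-glycine uptake inhibition in cells transfected with human GlyT1 or human GlyT2 cDNA. EC50 values averaged from at least two independent experiments.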
# [5] = molecular target: T2, Sodium- and chloride-dependent glycine transporter 1 (Homo sapiens, UniProt P48067); test: Inhibition of human GlyT1 expressed in CHO cells assessed as inhibition of [3H]glycine uptake by liquid scintillation counting; type: cell-based; outline: as §1
# T2 sequence (P48067 whole entry): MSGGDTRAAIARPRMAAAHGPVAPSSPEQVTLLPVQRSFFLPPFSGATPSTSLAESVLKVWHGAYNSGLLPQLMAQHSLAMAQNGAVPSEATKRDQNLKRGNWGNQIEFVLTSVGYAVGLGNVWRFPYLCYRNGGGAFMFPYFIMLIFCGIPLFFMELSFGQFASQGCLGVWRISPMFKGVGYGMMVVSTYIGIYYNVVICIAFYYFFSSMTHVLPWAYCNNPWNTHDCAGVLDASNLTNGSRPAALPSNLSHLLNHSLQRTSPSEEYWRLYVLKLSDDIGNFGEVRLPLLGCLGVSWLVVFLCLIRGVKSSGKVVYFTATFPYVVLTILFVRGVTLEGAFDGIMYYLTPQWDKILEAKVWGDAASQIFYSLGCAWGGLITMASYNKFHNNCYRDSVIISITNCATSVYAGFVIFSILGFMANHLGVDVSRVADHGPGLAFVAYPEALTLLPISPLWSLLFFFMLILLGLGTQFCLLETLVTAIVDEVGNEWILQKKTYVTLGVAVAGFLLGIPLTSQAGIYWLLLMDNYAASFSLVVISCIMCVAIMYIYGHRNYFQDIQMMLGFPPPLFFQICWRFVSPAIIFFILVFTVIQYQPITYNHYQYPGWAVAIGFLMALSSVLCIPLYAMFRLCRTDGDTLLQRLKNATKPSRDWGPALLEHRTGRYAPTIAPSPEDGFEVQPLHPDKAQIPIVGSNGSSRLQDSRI
# [6] = Aqueous solubility of the compound by lyophilisate solubility assay; type: physicochemical; conditions: buffer
# Outline: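 LYSA: compound in DMSO solution lyophilized, then dissolved in 0.05 M phosphate buffer pH 6.5, stirred 1 h and shaken 2 h; solubility in µg/ml.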
# Mus musculus = test: Antipsychotic activity in po dosed mouse assessed as inhibition of L-687414-induced hyperlocomotion after 60 mins; type: functional; conditions: 1 h, read-out: ID50 (the source's name)
# Outline: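 Mice given compound orally, n = 8 per group; hyperlocomotion induced by L-687,414. Horizontal activity counts recorded over a 60-min period and reported as group means. ID50 (mg/kg) derived from dose-dependent inhibition of the L-687,414-induced response.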
# [7] = Volume of distribution in rat; type: ADME, organism-based; conditions: in vivo
# [8] = Permeability of the compound by PAMPA; type: ADME; conditions: read-out: permeability
# Outline: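 PAMPA: permeation constant Pe (10^-6 cm/s) measured through artificial membranes.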
# [9] = Intrinsic clearance in rat liver microsomes assessed per mg of protein; type: ADME, Microsome
# Outline: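 Intrinsic clearance measured in rat liver microsomes, expressed as µL/min/mg protein.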
# Rattus norvegicus [10] = test: […] in rat striatum assessed as increase of glycine level at 10 mg/kg, po relative to basal level; type: functional
# Outline: (§2)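 Rats dosed 10 mg/kg po, n = 6. Striatal extracellular fluid sampled for glycine over 3 h, expressed as maximal fold increase and fold increase at 3 h. Animals sacrificed at 3 h; plasma and brain drug levels measured at 3 h post dose.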
# Rattus norvegicus [11] = test: […] in rat striatum assessed as increase of glycine at 10 mg/kg, po after 3 hrs relative to basal level; type: functional; outline: as §2
# [12] = Oral bioavailability in rat at 2 mg/kg; type: ADME, organism-based; conditions: in vivo
# Outline: (§3)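 Single-dose rat PK with iv doses of 1.7, 2.0 or 2.2 mg/kg and po doses of 2, 5.7 or 6.8 mg/kg. CL, Vss, oral bioavailability, terminal half-life and brain/plasma ratio determined; values averaged from two independent experiments.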
# [13] = Drug level in rat plasma at 10 mg/kg after 3 hrs; type: ADME, organism-based; parameters: dose 10 mg/kg; outline: as §2
# [14] = Ratio of drug level in brain to plasma in rat at 2 mg/kg, po; type: ADME, organism-based; parameters: dose 2 mg/kg, route oral; conditions: read-out: BPR
# [15] = Terminal half life in rat at 2 mg/kg, po; type: ADME, organism-based; parameters: dose 2 mg/kg, route oral; conditions: in vivo, read-out: beta t1/2 (converted); outline: as §3
# [16] = Volume of distribution at steady state in rat at 2 mg/kg, iv; type: ADME, organism-based; parameters: dose 2 mg/kg, route intravenous; conditions: in vivo, read-out: Vdss; outline: as §3
# [17] = Drug level in rat brain at 10 mg/kg after 3 hrs; type: ADME, organism-based; parameters: dose 10 mg/kg; conditions: read-out: Drug uptake; outline: as §2
# [18] = Clearance in rat at 2 mg/kg, iv; type: ADME, organism-based; parameters: dose 2 mg/kg, route intravenous; conditions: in vivo; outline: as §3
# Sequence of hERG (KCNH2) (Q12809 whole entry): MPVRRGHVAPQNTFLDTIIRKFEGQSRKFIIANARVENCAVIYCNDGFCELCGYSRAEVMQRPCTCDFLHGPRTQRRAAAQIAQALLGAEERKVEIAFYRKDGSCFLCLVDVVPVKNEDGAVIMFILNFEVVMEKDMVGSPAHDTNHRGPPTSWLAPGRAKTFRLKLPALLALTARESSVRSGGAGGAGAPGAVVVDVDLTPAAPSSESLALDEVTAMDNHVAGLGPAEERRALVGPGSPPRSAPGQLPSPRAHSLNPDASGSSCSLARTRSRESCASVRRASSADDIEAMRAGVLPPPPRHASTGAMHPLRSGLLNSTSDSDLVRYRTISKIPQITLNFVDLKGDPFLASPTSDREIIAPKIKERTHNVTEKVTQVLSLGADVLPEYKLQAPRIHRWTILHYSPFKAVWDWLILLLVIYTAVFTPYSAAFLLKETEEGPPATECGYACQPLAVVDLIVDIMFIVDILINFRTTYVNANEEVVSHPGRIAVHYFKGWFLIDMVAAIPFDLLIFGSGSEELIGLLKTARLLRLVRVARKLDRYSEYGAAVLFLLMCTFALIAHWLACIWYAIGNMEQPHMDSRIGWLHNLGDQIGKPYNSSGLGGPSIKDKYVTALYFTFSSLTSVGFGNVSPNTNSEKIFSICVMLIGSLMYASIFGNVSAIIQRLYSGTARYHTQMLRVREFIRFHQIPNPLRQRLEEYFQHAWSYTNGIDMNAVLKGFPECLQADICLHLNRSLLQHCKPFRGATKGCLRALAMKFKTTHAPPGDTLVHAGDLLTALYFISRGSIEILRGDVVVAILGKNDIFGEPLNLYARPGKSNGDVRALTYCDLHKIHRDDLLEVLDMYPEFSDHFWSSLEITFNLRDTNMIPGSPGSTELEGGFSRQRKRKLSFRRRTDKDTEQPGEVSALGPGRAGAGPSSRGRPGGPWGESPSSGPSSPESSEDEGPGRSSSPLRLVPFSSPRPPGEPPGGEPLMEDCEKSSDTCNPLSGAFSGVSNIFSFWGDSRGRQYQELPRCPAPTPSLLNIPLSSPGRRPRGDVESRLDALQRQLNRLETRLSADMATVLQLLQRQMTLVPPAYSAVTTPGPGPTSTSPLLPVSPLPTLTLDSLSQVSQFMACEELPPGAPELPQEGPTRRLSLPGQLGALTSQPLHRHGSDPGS
Kp [1],bioavailability [2] [%],clearance [3] [mL/min/kg],EC50 [4] [µM],EC50 [5] [nM],solubility [6] [µg/mL],Vd [7] [L/kg],Papp [8] [×10⁻⁶ cm/s],microsomal CLint [9] [µL/min/mg],bioavailability [12] [%],concentration at 3 h [13] [ng/mL],Kp [14],half-life [15] [min],Vd [16] [L/kg],concentration at 3 h [17] [ng/mL],clearance [18] [mL/min/kg],SMILES,inhibition at 10 µM (hERG (KCNH2)) [%],ED50 (Mus musculus) [mg/kg],fold change (FC) (Rattus norvegicus [10]),fold change (FC) (Rattus norvegicus [11])
1,23,1.7,> 30,21,1,2.9,0.7,,,,,,,,,C[C@H](Oc1ccc(S(C)(=O)=O)cc1C(=O)N1Cc2ccc(C(F)(F)F)cc2C1)C(F)(F)F,59,2,,
,,,12,13,4,,2.6,,,,,,,,,C[C@H](Oc1ccc(S(C)(=O)=O)cc1C(=O)N1Cc2ccc(-c3ccccc3)cc2C1)C(F)(F)F,67,6,,
,,,> 30,50,280,,5,1.9,55,2500,0.2,360,1.4,500,1.7,C[C@H](Oc1ccc(S(C)(=O)=O)cc1C(=O)N1Cc2cc(C(F)(F)F)cnc2C1)C(F)(F)F,12,0.4,1.8,1.8
,,,> 30,17,25,,4.2,,,,,,,,,C[C@H](Oc1ccc(S(C)(=O)=O)cc1C(=O)N1Cc2ccc(-c3ccncc3)cc2C1)C(F)(F)F,58,3,,
